Test results as given in ChEMBL document CHEMBL4732051, “The discovery of potent small molecule activators of human STING” (Eur J Med Chem, 2021).
The source made the active and inactive calls. No cut-off for these calls is given here.

Legend:
HEK293T [1] = assay: Induction of STING R232H mutant (unknown origin) expressed in HEK293T cells assessed as increase in luciferase coupled ISG54-ISRE activity incubated for 18 hrs luciferase reporter gene assay; assay type: cell-based; settings: Homo sapiens, filed as activator
HEK293T [2] = assay: Induction of STING H232 mutant (unknown origin) expressed in HEK293T cells assessed as increase in luciferase coupled ISG54-ISRE activity incubated for 18 hrs luciferase reporter gene assay; assay type: cell-based; settings: Homo sapiens, filed as activator
[3] = test system: Stimulator of interferon genes protein (Homo sapiens), Q86WV6 [R71H,G230A,R293Q]; assay: Induction of STING HAQ mutant (unknown origin) expressed in HEK293T cells assessed as increase in luciferase coupled ISG54-ISRE activity incubated for 18 hrs luciferase reporter gene assay; assay type: cell-based; settings: filed as activator
HEK293T [4] = assay: Induction of STING Q mutant (unknown origin) expressed in HEK293T cells assessed as increase in luciferase coupled ISG54-ISRE activity incubated for 18 hrs luciferase reporter gene assay; assay type: cell-based; settings: Homo sapiens, filed as activator
HEK293T [5] = assay: Activation of human STING R232H mutant expressed in HEK293T cells assessed as phosphorylation at (Ser366) upto 10 uM incubated for 2 hrs and measured by Western blot analysis; assay type: cell-based; settings: filed as activator, dose microM <=10, time 2.0 hrs
Outline: (§1)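 HEK293T clones stably carrying each human STING variant, picked by blasticidin selection and limiting dilution. 5 x 10^5 cells were exposed to compound at 10μM for 2 h, lysed in RIPA with phosphatase and protease inhibitors, and 10 μg protein run on 10% SDS-PAGE. Immunoblots probed for pSTING (Ser366), pIRF3 (Ser396), total STING, IRF3 and actin, detected by ECL.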

HEK293T [6] = assay: Activation of human STING R232H mutant expressed in HEK293T cells assessed as phosphorylation of IFR3 at (Ser396) upto 10 uM incubated for 2 hrs and measured by Western blot analysis; assay type: cell-based; settings: filed as activator, dose microM <=10, time 2.0 hrs; outline: as §1
HEK293T [7] = assay: Activation of human STING H232 mutant expressed in HEK293T cells assessed as phosphorylation at (Ser366) at 10 uM incubated for 2 hrs and measured by Western blot analysis; assay type: cell-based; settings: filed as activator; outline: as §1
HEK293T [8] = assay: Activation of human STING H232 mutant expressed in HEK293T cells assessed as phosphorylation of IRF-3 at (Ser396) at 10 uM incubated for 2 hrs and measured by Western blot analysis; assay type: cell-based; settings: filed as activator; outline: as §1
[9] = test system: Stimulator of interferon genes protein (Homo sapiens), Q86WV6 [R71H,G230A,R293Q]; assay: Activation of human STING HAQ mutant expressed in HEK293T cells assessed as phosphorylation at (Ser366) at 10 uM incubated for 2 hrs and measured by Western blot analysis; assay type: cell-based; settings: filed as activator; outline: as §1
[10] = test system: Stimulator of interferon genes protein (Homo sapiens), Q86WV6 [G230A,R293Q]; assay: Activation of human STING AQ mutant expressed in HEK293T cells assessed as phosphorylation of IRF-3 at (Ser396) at 10 uM incubated for 2 hrs and measured by Western blot analysis; assay type: cell-based; settings: filed as activator; outline: as §1
[11] = test system: Stimulator of interferon genes protein (Homo sapiens), Q86WV6 [UNDEFINED MUTATION]; assay: Activation of human STING R232 in A 172 cells assessed as phosphorylation at (Ser366) at 10 uM incubated for 2 hrs and measured by Western blot analysis; assay type: cell-based; settings: filed as activator
Outline: (§2)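 Tumor cell lines or human primary cells carrying endogenous STING variants; STING KO cells as control. 10µM for 2 h, then lysed in RIPA with phosphatase and protease inhibitors. 10 μg protein on 10% SDS-PAGE, blotted for pSTING (Ser366), pIRF3 (Ser396), STING, IRF3 and actin, ECL detection.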

[12] = test system: Stimulator of interferon genes protein (Homo sapiens), Q86WV6 [UNDEFINED MUTATION]; assay: Activation of human STING R232 in human CCRF-SB cells assessed as phosphorylation at (Ser366) at 10 uM incubated for 2 hrs and measured by Western blot analysis; assay type: cell-based; settings: filed as activator; outline: as §2
[13] = test system: Stimulator of interferon genes protein (Homo sapiens), Q86WV6 [UNDEFINED MUTATION]; assay: Activation of human STING R232 in human MDA-MB-468 cells assessed as phosphorylation of IRF3 at (Ser396) at 10 uM incubated for 2 hrs and measured by Western blot analysis; assay type: cell-based; settings: filed as activator; outline: as §2
[14] = target: T1, Stimulator of interferon genes protein (Homo sapiens, UniProt Q86WV6); assay: Activation of human STING expressed in human PBMC cells assessed as phosphorylation of IRF3 at (Ser396) at 10 uM incubated for 2 hrs and measured by Western blot analysis; assay type: cell-based; settings: filed as activator; outline: as §2
[15] = target: T1, Stimulator of interferon genes protein; assay: Activation of human STING in human PBMC cells assessed as induction of TNFalpha expression at 10 uM measured by qt-PCR analysis; assay type: cell-based; settings: filed as activator
Outline: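 2 x 10^5 freshly isolated human PBMC from healthy donors, separated on Histopaque, given a single compound concentration. Harvested early (6 hr) or late (20h). Cytokine mRNA read by qRT-PCR as relative normalized expression (fold) against vehicle-treated cells.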

[16] = test system: Stimulator of interferon genes protein (Homo sapiens), Q86WV6 [UNDEFINED MUTATION]; assay: Activation of human STING R232 in human dendritic cells assessed as induction of CD83 measured by qt-PCR analysis; assay type: cell-based; settings: Dendritic cell, filed as activator
Outline: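 PBMC isolated on Histopaque 1077, ACK-lysed, monocytes purified by MACS. Monocytes at 1 x 10^6 cells/ml in RPMI/10% FBS with 100ng/ml GMCSF and 50ng/ml IL4, 37 °C, 5% CO2, for 24–36 h. Compound added (1% DMSO final) for 6 h. CD86 and CD83 read by qPCR as fold of vehicle-treated cells.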

[17] = Stability in human plasma at 37 degC by LC-MS/MS analysis; assay type: ADME, cell-free
Outline: (§3)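 Compound at 10 μM was incubated in mouse or human plasma at 37°C and its stability assessed.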

[18] = Stability in mouse plasma at 37 degC by LC-MS/MS analysis; assay type: ADME, cell-free; outline: as §3
HeLa = assay: Cytotoxicity against human HeLa cells at 5 to 10 uM; assay type: cell-based; settings: dose 5-10 µM
B16-F10 = assay: Cytotoxicity against mouse B16 F10 cells at 5 to 10 uM; assay type: cell-based; settings: b16-f10, 10 µM, dose 5-10 µM
hERG (KCNH2) = hERG (KCNH2) (Homo sapiens, UniProt Q12809); assay: Inhibition of human ERG at 10 uM
[19] = AUC in BALB/c mouse at 5 mg/kg, iv measured up to 24 hrs by LC-MS/MS analysis; assay type: ADME, organism-based; set-up: route intravenous, dose 5 mg/kg, time <=24; settings: in vivo
Outline: (§4)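 Overnight-fasted mice, n=3 per group, single dose by lateral tail vein (iv) or oral gavage (po). Retro-orbital blood under isoflurane at 2 min–24 h (iv) or 5 min–24 h (po). Plasma spun at 1500 x g, 15 min, 4 °C, stored -80 °C, then analysed by LCMS.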

[20] = AUC in BALB/c mouse at 10 mg/kg, po measured up to 24 hrs by LC-MS/MS analysis; assay type: ADME, organism-based; set-up: route oral, dose 10 mg/kg, time <=24; settings: in vivo; outline: as §4
[21] = Half life in BALB/c mouse at 5 mg/kg, iv measured up to 24 hrs by LC-MS/MS analysis; assay type: ADME, organism-based; settings: in vivo; outline: as §4
CCRF-SB = assay: Activation of human wild type STING R232 expressed in CCRF-SB cells assessed as phosphorylation at (Ser396) at 10 uM incubated for 2 hrs and measured by Western blot analysis; settings: filed as activator

Chain of Stimulator of interferon genes protein (Homo sapiens), Q86WV6 [UNDEFINED MUTATION] (Q86WV6 whole entry, looked up, change not shown): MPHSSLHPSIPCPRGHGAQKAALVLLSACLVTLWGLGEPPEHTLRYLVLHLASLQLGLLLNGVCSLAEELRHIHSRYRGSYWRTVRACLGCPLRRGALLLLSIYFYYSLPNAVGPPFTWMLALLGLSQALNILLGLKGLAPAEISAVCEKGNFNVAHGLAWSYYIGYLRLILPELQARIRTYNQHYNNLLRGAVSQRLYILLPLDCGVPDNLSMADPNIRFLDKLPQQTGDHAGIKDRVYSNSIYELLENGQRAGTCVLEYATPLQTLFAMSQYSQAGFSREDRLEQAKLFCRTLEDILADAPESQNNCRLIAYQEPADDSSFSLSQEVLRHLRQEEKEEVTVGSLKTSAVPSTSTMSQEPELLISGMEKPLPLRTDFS
Chain of Stimulator of interferon genes protein (Homo sapiens), Q86WV6 [R71H,G230A,R293Q] (Q86WV6 whole entry R71H/G230A/R293Q): as the sequence (Q86WV6 whole entry, looked up, change not shown) above, with R71H, G230A, R293Q counted along it
T1 sequence (Q86WV6 whole entry): as the sequence (Q86WV6 whole entry, looked up, change not shown) above
Chain of Stimulator of interferon genes protein (Homo sapiens), Q86WV6 [G230A,R293Q] (Q86WV6 whole entry G230A/R293Q): as the sequence (Q86WV6 whole entry, looked up, change not shown) above, with G230A, R293Q counted along it
Chain of hERG (KCNH2) (Q12809 whole entry): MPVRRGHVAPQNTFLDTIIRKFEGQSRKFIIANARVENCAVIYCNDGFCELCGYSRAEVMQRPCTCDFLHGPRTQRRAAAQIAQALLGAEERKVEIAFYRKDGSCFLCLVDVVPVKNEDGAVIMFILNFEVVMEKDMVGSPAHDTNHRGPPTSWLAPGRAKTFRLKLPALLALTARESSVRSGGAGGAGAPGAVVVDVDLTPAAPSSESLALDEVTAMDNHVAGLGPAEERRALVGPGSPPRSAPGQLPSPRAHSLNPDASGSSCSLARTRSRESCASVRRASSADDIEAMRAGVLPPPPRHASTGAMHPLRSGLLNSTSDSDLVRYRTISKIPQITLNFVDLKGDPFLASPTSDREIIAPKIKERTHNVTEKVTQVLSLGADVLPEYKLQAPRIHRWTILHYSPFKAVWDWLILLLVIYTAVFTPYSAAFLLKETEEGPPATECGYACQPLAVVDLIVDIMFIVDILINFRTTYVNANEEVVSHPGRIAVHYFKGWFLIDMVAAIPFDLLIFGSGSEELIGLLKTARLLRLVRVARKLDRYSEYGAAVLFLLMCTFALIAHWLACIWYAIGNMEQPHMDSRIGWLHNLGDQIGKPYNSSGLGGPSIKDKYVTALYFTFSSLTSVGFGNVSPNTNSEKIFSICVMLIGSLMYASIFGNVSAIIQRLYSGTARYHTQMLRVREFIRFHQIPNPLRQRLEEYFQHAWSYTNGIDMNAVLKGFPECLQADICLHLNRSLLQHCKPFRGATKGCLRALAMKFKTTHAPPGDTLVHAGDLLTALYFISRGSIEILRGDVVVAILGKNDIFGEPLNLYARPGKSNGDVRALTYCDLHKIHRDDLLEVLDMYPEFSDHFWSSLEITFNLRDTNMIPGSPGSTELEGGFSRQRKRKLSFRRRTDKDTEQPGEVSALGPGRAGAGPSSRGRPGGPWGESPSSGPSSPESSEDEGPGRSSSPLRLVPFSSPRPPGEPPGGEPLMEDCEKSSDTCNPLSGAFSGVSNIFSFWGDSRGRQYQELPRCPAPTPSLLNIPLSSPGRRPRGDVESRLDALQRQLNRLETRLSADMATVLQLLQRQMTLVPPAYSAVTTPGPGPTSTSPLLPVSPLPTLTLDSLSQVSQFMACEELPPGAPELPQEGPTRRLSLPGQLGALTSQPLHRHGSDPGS

CC1(C)C(=O)N(Cc2c(F)cccc2Cl)c2cc(C(=O)NCc3c(F)cc(F)cc3F)ccc21
Activity (HEK293T [1]): Active | Activity (HEK293T [2]): Active | Activity [3]: Active | Activity (HEK293T [4]): Active | Activity (HEK293T [5]): Dose-dependent effect | Activity (HEK293T [6]): Dose-dependent effect | Activity (HEK293T [7]): Active | Activity (HEK293T [8]): Active | Activity [9]: Active | Activity [10]: Active | Activity [11]: Active | Activity [12]: Active | Activity [13]: Active | Activity [14]: Active | Activity [15]: Active | Activity [16]: Active | Stabilty [17]: Stable | Stabilty [18]: Stable | Activity (HeLa): Non-Toxic | Activity (B16-F10): Non-Toxic | inhibition at 10 µM (hERG (KCNH2)): 20% | AUC at 24 h [19]: 1220 ng·h/mL | AUC at 24 h [20]: 2090 ng·h/mL | half-life [21]: 1.41 h | Activity (CCRF-SB): Active
